Laboratory results as given in ChEMBL document CHEMBL3616442, “Unconventional Knoevenagel-type indoles: Synthesis and cell-based studies for the identification of pro-apoptotic agents” (Eur J Med Chem, 2015).

Legend:
[1] = test system: UACC-62; experiment: Growth inhibition of human UACC62 cells after 48 hrs by sulforhodamine B assay; format: functional; details: UACC-62, 48 h
[2] = test system: SNB-75; experiment: Growth inhibition of human SNB75 cells after 48 hrs by sulforhodamine B assay; format: functional; details: SNB-75, 48 h
[3] = test system: OVCAR-5; experiment: Growth inhibition of human OVCAR5 cells after 48 hrs by sulforhodamine B assay; format: functional; details: OVCAR-5, 48 h
[4] = test system: SK-MEL-2; experiment: Growth inhibition of human SK-MEL-2 cells after 48 hrs by sulforhodamine B assay; format: functional; details: SK-MEL-2, 48 h
[5] = test system: HCT-116; experiment: Growth inhibition of human HCT116 cells after 48 hrs by sulforhodamine B assay; format: functional; details: HCT-116, 48 h
Procedure, shortened: (§1)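 NCI 60-cell-line screen. Compounds tested at five 10-fold dilutions from 10^-4 to 10^-8 M. Cells exposed for the last 48 h of a 72 h incubation, growth estimated by sulforhodamine B protein assay. GI50 is the concentration giving 50% growth inhibition. Values beyond the tested range are expressed as greater or lesser than the extreme concentration.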

[6] = test system: OVCAR-4; experiment: Growth inhibition of human OVCAR4 cells after 48 hrs by sulforhodamine B assay; format: functional; details: OVCAR-4, 48 h; procedure, shortened: as §1
[7] = test system: NCI-H226; experiment: Growth inhibition of human NCI-H226 cells after 48 hrs by sulforhodamine B assay; format: functional; details: NCI-H226, 48 h; procedure, shortened: as §1
[8] = test system: A549; experiment: Growth inhibition of human A549 cells after 48 hrs by sulforhodamine B assay; format: functional; details: A549, 48 h; procedure, shortened: as §1
[9] = Growth inhibition of human BT549 cells after 48 hrs by sulforhodamine B assay; format: functional; details: BT-549, 48 h; procedure, shortened: as §1
[10] = Growth inhibition of human HCC2998 cells after 48 hrs by sulforhodamine B assay; format: functional; details: HCC 2998, 48 h; procedure, shortened: as §1
[11] = Growth inhibition of human NCI-ADR-RES cells after 48 hrs by sulforhodamine B assay; format: functional; procedure, shortened: as §1
[12] = test system: ACHN; experiment: Growth inhibition of human ACHN cells after 48 hrs by sulforhodamine B assay; format: functional; procedure, shortened: as §1
[13] = test system: HT-29; experiment: Growth inhibition of human HT-29 cells after 48 hrs by sulforhodamine B assay; format: functional; details: HT-29, 48 h; procedure, shortened: as §1
[14] = test system: TK-10; experiment: Growth inhibition of human TK10 cells after 48 hrs by sulforhodamine B assay; format: functional; details: TK-10, 48 h
[15] = test system: Malme-3M; experiment: Growth inhibition of human MALME-3M cells after 48 hrs by sulforhodamine B assay; format: functional; procedure, shortened: as §1
[16] = test system: KM12; experiment: Growth inhibition of human KM12 cells after 48 hrs by sulforhodamine B assay; format: functional; details: KM12, 48 h; procedure, shortened: as §1
[17] = test system: SW-620; experiment: Growth inhibition of human SW620 cells after 48 hrs by sulforhodamine B assay; format: functional; details: SW-620, 48 h
[18] = Growth inhibition of human LOXIMVI cells after 48 hrs by sulforhodamine B assay; format: functional; details: LOX IMVI; procedure, shortened: as §1
[19] = test system: U-251; experiment: Growth inhibition of human U251 cells after 48 hrs by sulforhodamine B assay; format: functional; details: U-251, 48 h
[20] = test system: SNB-19; experiment: Growth inhibition of human SNB19 cells after 48 hrs by sulforhodamine B assay; format: functional; details: SNB-19, 48 h
[21] = test system: MDA-MB-468; experiment: Growth inhibition of human MDA-MB-468 cells after 48 hrs by sulforhodamine B assay; format: functional; details: MDA-MB-468, 48 h; procedure, shortened: as §1
[22] = test system: SK-MEL-28; experiment: Growth inhibition of human SK-MEL-28 cells after 48 hrs by sulforhodamine B assay; format: functional; details: SK-MEL-28, 48 h
[23] = test system: NCI-H23; experiment: Growth inhibition of human NCI-H23 cells after 48 hrs by sulforhodamine B assay; format: functional; details: NCI-H23, 48 h; procedure, shortened: as §1
[24] = test system: HL-60(TB); experiment: Growth inhibition of human HL-60(TB) cells after 48 hrs by sulforhodamine B assay; format: functional; details: HL-60, 48 h
Procedure, shortened: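 NCI 60-cell-line screen, HL-60(TB) included. Compound given at five 10-fold dilutions from 10^-4 to 10^-8 M. Cells exposed for the last 48 h of a 72 h incubation. Growth or viability estimated by sulforhodamine B protein assay. GI50 is the concentration giving 50% growth inhibition. Values outside the tested range are reported as greater or less than the highest or lowest concentration.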

[25] = test system: DU-145; experiment: Growth inhibition of human DU145 cells after 48 hrs by sulforhodamine B assay; format: functional; details: DU-145, 48 h; procedure, shortened: as §1
[26] = test system: MCF7; experiment: Growth inhibition of human MCF7 cells after 48 hrs by sulforhodamine B assay; format: functional; details: MCF7, 48 h; procedure, shortened: as §1
[27] = test system: NCI-H460; experiment: Growth inhibition of human NCI-H460 cells after 48 hrs by sulforhodamine B assay; format: functional; details: NCI-H460, 48 h; procedure, shortened: as §1
[28] = Growth inhibition of human Hs 578T cells after 48 hrs by sulforhodamine B assay; format: functional; procedure, shortened: as §1
[29] = test system: OVCAR-8; experiment: Growth inhibition of human OVCAR8 cells after 48 hrs by sulforhodamine B assay; format: functional; details: OVCAR-8, 48 h
[30] = test system: OVCAR-3; experiment: Growth inhibition of human OVCAR3 cells after 48 hrs by sulforhodamine B assay; format: functional; details: OVCAR-3, 48 h; procedure, shortened: as §1
[31] = test system: A498; experiment: Growth inhibition of human A498 cells after 48 hrs by sulforhodamine B assay; format: functional; details: A498, 48 h; procedure, shortened: as §1
[32] = test system: HCT-15; experiment: Growth inhibition of human HCT15 cells after 48 hrs by sulforhodamine B assay; format: functional; details: HCT-15, 48 h; procedure, shortened: as §1
[33] = Growth inhibition of human RXF393 cells after 48 hrs by sulforhodamine B assay; format: functional; details: RXF 393, 48 h
[34] = test system: NCI-H322M; experiment: Growth inhibition of human NCI-H322M cells after 48 hrs by sulforhodamine B assay; format: functional; procedure, shortened: as §1
[35] = test system: UACC-257; experiment: Growth inhibition of human UACC257 cells after 48 hrs by sulforhodamine B assay; format: functional; details: UACC-257, 48 h
[36] = Growth inhibition of human HOP92 cells after 48 hrs by sulforhodamine B assay; format: functional; details: HOP-92, 48 h; procedure, shortened: as §1
[37] = Growth inhibition of human SF539 cells after 48 hrs by sulforhodamine B assay; format: functional; details: SF-539, 48 h
[38] = test system: MT4; experiment: Antiproliferative activity against human MT4 cells after 96 hrs by MTT assay; format: functional, cell-based; details: MT4, 96 h
Procedure, shortened: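 Exponentially growing MT-4 cells (CD4+ human T-cells carrying integrated HTLV-1 genome), seeded at 1×10^5 cells/mL in RPMI-1640 with 10% FCS and antibiotics. Serial dilutions of compound (DMSO stock 100 mM, diluted in medium), 37 °C, 5% CO₂, 96 h. Viability read by MTT. 50% inhibition versus untreated controls by linear regression. Mean ± SD of three independent determinations.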

[39] = test system: UO-31; experiment: Growth inhibition of human UO31 cells after 48 hrs by sulforhodamine B assay; format: functional; details: UO-31, 48 h
[40] = Growth inhibition of human EKVX cells after 48 hrs by sulforhodamine B assay; format: functional; procedure, shortened: as §1
[41] = Growth inhibition of human MOLT4 cells after 48 hrs by sulforhodamine B assay; format: functional; details: MOLT-4, 48 h; procedure, shortened: as §1
[42] = test system: SK-MEL-5; experiment: Growth inhibition of human SK-MEL-5 cells after 48 hrs by sulforhodamine B assay; format: functional; details: SK-MEL-5, 48 h
[43] = test system: K562; experiment: Growth inhibition of human K562 cells after 48 hrs by sulforhodamine B assay; format: functional; details: K562, 48 h; procedure, shortened: as §1

Compound: COC(=O)/C(=C\c1c(-c2ccccc2)[nH]c2ccccc12)S(C)(=O)=O
- GI50 [1]: 3.3 µM
- GI50 [2]: 2.3 µM
- GI50 [3]: 19.6 µM
- GI50 [4]: 11.8 µM
- GI50 [5]: 4.2 µM
- GI50 [6]: 6.2 µM
- GI50 [7]: 5 µM
- GI50 [8]: 5.3 µM
- GI50 [9]: 4.3 µM
- GI50 [10]: 8.8 µM
- GI50 [11]: 3.3 µM
- GI50 [12]: 9.2 µM
- GI50 [13]: 3.6 µM
- GI50 [14]: 7.7 µM
- GI50 [15]: 12.2 µM
- GI50 [16]: 1.5 µM
- GI50 [17]: 2.9 µM
- GI50 [18]: 5.1 µM
- GI50 [19]: 3.6 µM
- GI50 [20]: 8.7 µM
- GI50 [21]: 5.4 µM
- GI50 [22]: 6 µM
- GI50 [23]: 8 µM
- GI50 [24]: 3.4 µM
- GI50 [25]: 2.5 µM
- GI50 [26]: 2.9 µM
- GI50 [27]: 3.5 µM
- GI50 [28]: 3.5 µM
- GI50 [29]: 6.3 µM
- GI50 [30]: 1.9 µM
- GI50 [31]: 6.6 µM
- GI50 [32]: 2.4 µM
- GI50 [33]: 7.2 µM
- GI50 [34]: 7.4 µM
- GI50 [35]: 11.2 µM
- GI50 [36]: 6.6 µM
- GI50 [37]: 3.1 µM
- EC50 [38]: 0.4 µM
- GI50 [39]: 5.5 µM
- GI50 [40]: 8.9 µM
- GI50 [41]: 4.7 µM

Compound: COc1ccc(-c2[nH]c3ccc(OC)cc3c2/C=C(\C#N)S(=O)(=O)c2ccccc2)cc1
- GI50 [42]: 0.319 µM
- GI50 [1]: 0.66 µM
- GI50 [2]: 0.612 µM
- GI50 [3]: 4.6 µM
- GI50 [4]: 9 µM
- GI50 [5]: 0.539 µM
- GI50 [6]: 2.1 µM
- GI50 [7]: 3.7 µM
- GI50 [8]: 2.8 µM
- GI50 [9]: 4.8 µM
- GI50 [10]: 2 µM
- GI50 [11]: 0.494 µM
- GI50 [12]: 1.8 µM
- GI50 [13]: 0.435 µM
- GI50 [14]: 5 µM
- GI50 [15]: 3.2 µM
- GI50 [16]: 0.654 µM
- GI50 [17]: 0.54 µM
- GI50 [18]: 1.2 µM
- GI50 [19]: 0.563 µM
- GI50 [20]: 3.2 µM
- GI50 [21]: 1.3 µM
- GI50 [22]: 0.787 µM
- GI50 [43]: 0.508 µM
- GI50 [23]: 0.946 µM
- GI50 [24]: 0.899 µM
- GI50 [25]: 0.875 µM
- GI50 [26]: 0.851 µM
- GI50 [27]: 0.687 µM
- GI50 [28]: 0.538 µM
- GI50 [29]: 3.1 µM
- GI50 [30]: 0.359 µM
- GI50 [32]: 0.632 µM
- GI50 [34]: 4.3 µM
- GI50 [35]: 46.1 µM
- GI50 [36]: 0.698 µM
- GI50 [37]: 0.51 µM
- EC50 [38]: 0.2 µM
- GI50 [39]: 3.1 µM
- GI50 [40]: 3.3 µM
- GI50 [41]: 0.765 µM
